According to ChEMBL document CHEMBL1671761, “Preclinical characterization of BI 201335, a C-terminal carboxylic acid inhibitor of the hepatitis C virus NS3-NS4A protease” (Antimicrob Agents Chemother, 2010):

Experiments:
[1] = biological target: Neutrophil elastase (Homo sapiens, UniProt P08246); assay: Inhibition of human leukocyte elastase after 60 mins fluorescence assay
[2] = Inhibition of HCV 2a NS3/4A protease; design: species or system Hepatitis C virus subtype 2a; conditions: read-out: Ki(app)
Method in brief: (§1)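 Substrate was 5 μM anthranilyl-DDIVPAbu[C(O)-O]AMY(3-NO2)TW-OH in 50 mM Tris pH 8.0, 0.25 M citrate, 0.01% dodecylmaltoside, 1 mM TCEP, 5% DMSO. Run at 23°C for 60-70 min, stopped with MES pH 5.8, read by product fluorescence. IC50 converted to apparent Ki via IC50=Ki(1+[S]/Km). Mean ± SD, ≥3 experiments.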

[3] = tested on: Huh-7; assay: Cytotoxicity activity against human HuH7 cells by MTT assay; assay type: functional
Method in brief: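 MTT assay in proliferating Huh-7 cells exposed 72 h to serial inhibitor dilutions; formazan read at 570 nm. CC50 taken from percent inhibition.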

[4] = Clearance in Sprague-Dawley rat liver microsomes; assay type: ADME, Microsome; conditions: read-out: QH
Method in brief: (§2)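 Male liver microsomes (Sprague-Dawley rat, beagle dog, human, rhesus monkey) at 1 mg microsomal protein in 1 ml of 0.066 M Tris pH 7.4 with 2.5 mM NADPH. Initial compound concentration was 2 μM. Incubations ran at 37°C and were started with NADPH. Samples were taken at 0, 10 and 20 min and quenched with an equal volume of 1:1 acetonitrile-methanol. Supernatants were analysed by HPLC and clearance calculated by the Obach method.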

[5] = Apparent permeability from basolateral to apical side in human Caco2 cells; assay type: ADME, cell-based; conditions: Caco-2, read-out: permeability
Method in brief: (§3)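 Caco-2 monolayers were differentiated 23-25 days on Transwell inserts. After 30 min at 37°C, compound was added to the donor side (apical for A-to-B, basolateral for B-to-A). Receiver sampled at 0, 1, 2, 3 h; analysed by HPLC.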

[6] = Inhibition of HCV 1a NS3/4A protease; design: species or system Hepatitis C virus subtype 1a; conditions: read-out: Ki(app); method in brief: as §1
[7] = biological target: Cathepsin B (Homo sapiens, UniProt P07858); assay: Inhibition of human CatB after 60 mins fluorescence assay
[8] = Clearance in human liver microsomes; assay type: ADME, Microsome; conditions: read-out: QH; method in brief: as §2
[9] = tested on: Hepatitis C virus; assay: Antiviral activity against HCV 1b infected in Huh7 cells assessed as inhibition of viral replication after 72 hrs by RT-PCR; assay type: functional, organism-based, Hepacivirus hominis; conditions: genotype 1b, Huh-7, 72 h
Method in brief: (§4)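 Huh-7-derived subgenomic replicon cells of genotype 1a or 1b, grown in DMEM/10% FBS with G418. Replicon RNA was quantified by TaqMan real-time RT-PCR against an in vitro-transcribed RNA standard curve and normalized to total RNA (RiboGreen).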

[10] = Inhibition of HCV 6a NS3/4A protease; design: species or system Hepatitis C virus subtype 6a; conditions: read-out: Ki(app); method in brief: as §1
[11] = tested on: Hepatitis C virus; assay: Antiviral activity against HCV 1a infected in Huh7 cells assessed as inhibition of viral replication after 72 hrs by RT-PCR; assay type: functional, organism-based, Hepacivirus hominis; conditions: subtype 1a, Huh-7, 72 h; method in brief: as §4
[12] = Inhibition of HCV 3a NS3/4A protease; design: species or system Hepatitis C virus subtype 3a; conditions: read-out: Ki(app); method in brief: as §1
[13] = Apparent permeability from apical to basolateral side in human Caco2 cells; assay type: ADME, cell-based; conditions: Caco-2, read-out: permeability; method in brief: as §3
[14] = tested on: Hepatitis C virus; assay: Inhibition of HCV 1b NS3/4A protease; design: species or system Hepatitis C virus subtype 1b; conditions: read-out: Ki(app)
Method in brief: as §1, with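 “Full-length NS3 coexpressed with the 54-residue NS4A, 0.5 nM (2.5 nM for genotype 1a). Substrate” for “Substrate”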

[15] = Inhibition of HCV 4a NS3/4A protease; design: species or system Hepatitis C virus subtype 4a; conditions: read-out: Ki(app); method in brief: as §1
[16] = Inhibition of HCV 2b NS3/4A protease; design: species or system Hepatitis C virus subtype 2b; conditions: read-out: Ki(app); method in brief: as §1
[17] = Binding affinity to HCV 5a NS3/4A protease; design: species or system Hepatitis C virus subtype 5a; conditions: read-out: Ki(app); method in brief: as §1

Chain of Neutrophil elastase (P08246 whole entry): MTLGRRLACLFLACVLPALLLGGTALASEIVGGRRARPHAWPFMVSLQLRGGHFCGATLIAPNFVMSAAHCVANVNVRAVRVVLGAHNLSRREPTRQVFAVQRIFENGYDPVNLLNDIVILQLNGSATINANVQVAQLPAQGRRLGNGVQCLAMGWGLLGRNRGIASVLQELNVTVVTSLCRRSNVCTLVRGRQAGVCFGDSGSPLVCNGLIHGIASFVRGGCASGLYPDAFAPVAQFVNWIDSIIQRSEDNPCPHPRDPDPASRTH

SMILES | IC50 [1] [nM] | Ki [2] [nM] | CC50 [3] [nM] | hepatic extraction ratio [4] | Papp B→A [5] [×10⁻⁶ cm/s] | Ki [6] [nM] | IC50 [7] [nM] | hepatic extraction ratio [8] | EC50 [9] [nM] | Ki [10] [nM] | EC50 [11] [nM] | Ki [12] [nM] | Papp A→B [13] [×10⁻⁶ cm/s] | Ki [14] [nM] | Ki [15] [nM] | Ki [16] [nM] | Ki [17] [nM]
CCC[C@H](NC(=O)[C@@H]1[C@H]2CCC[C@H]2CN1C(=O)[C@@H](NC(=O)[C@@H](NC(=O)c1cnccn1)C1CCCCC1)C(C)(C)C)C(=O)C(=O)NC1CC1 | 680 | 15 | 37000 | 0.41 | 23 | 3.2 | 2300 | 0.64 | 540 | 4.5 | 700 | 160 | 4.1 | 4.4 | 50 | 73 | 110
CC(C)(C)NC(=O)N[C@H](C(=O)N1C[C@H]2[C@@H]([C@H]1C(=O)NC(CC1CCC1)C(=O)C(N)=O)C2(C)C)C(C)(C)C (stereo partly specified) [BOCEPREVIR] | 17000 | 7.3 | > 70000 | – | 23 | 1.1 | 6200 | – | – | 2.3 | 550 | 23 | 0.6 | 2 | 8.6 | 28 | 18
